Results as given in article PMC10530161 (Bioorganic & medicinal chemistry, 2023).
Entries after “also recorded” stand apart in the source; their conditions may differ.

What was measured:
[1] = test system: SW620 colorectal cancer cells which overexpress claudin-1; test: Cell survival assay in SW620 cells, single concentration 25 μM; type: cell-based; settings: for activity in SW620 cell survival assay: SW620 cells, initial SAR survey at 25 μM; for inhibition at 25 µM: Homo sapiens, SW-620, read-out: % inhibition at 25 uM
[2] = Human liver microsomal intrinsic clearance; type: in vitro ADME; settings: for CLint scaled: human, liver microsomes, Intrinsinc Clearance hCLINT
How it was run: (§1)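 Intrinsic clearance was measured in human or mouse liver microsomes, depending on the line. Predicted hepatic clearance was then calculated from each species' intrinsic clearance using the well-stirred organ clearance model, with binding terms excluded. The work was done externally as in vitro DMPK studies.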

[3] = Mouse liver microsomal intrinsic clearance; type: in vitro ADME; settings: for CLint scaled: mouse, liver microsomes, Intrinsinc Clearance mCLINT
How it was run: as §1

SW620 cells = test: Dose response assay in SW620 cells; type: cell-based; settings: starting at 12.5 μM
colorectal cancer = settings: in vivo mouse model; cited from earlier work
CYP3A4 = CYP3A4 (Homo sapiens, UniProt P08684); test: CYP inhibition, CYP3A4; type: in vitro ADME
Chain of CYP3A4 (P08684 whole entry): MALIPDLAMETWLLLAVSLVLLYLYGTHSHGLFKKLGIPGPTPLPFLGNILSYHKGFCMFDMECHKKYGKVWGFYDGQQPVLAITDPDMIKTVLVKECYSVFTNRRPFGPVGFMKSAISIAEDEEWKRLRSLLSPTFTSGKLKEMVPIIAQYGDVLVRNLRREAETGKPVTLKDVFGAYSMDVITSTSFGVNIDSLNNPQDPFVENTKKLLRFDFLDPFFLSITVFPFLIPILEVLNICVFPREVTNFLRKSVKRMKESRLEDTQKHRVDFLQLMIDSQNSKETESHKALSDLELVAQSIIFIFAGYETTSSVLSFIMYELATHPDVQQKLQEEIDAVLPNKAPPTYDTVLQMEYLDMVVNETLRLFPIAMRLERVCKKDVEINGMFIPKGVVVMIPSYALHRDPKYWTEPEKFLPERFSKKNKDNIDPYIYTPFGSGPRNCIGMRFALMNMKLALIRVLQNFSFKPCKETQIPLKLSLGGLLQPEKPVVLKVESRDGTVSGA

CYP2D6 = CYP2D6 (Homo sapiens, UniProt P10635); test: CYP inhibition, CYP2D6; type: in vitro ADME
Chain of CYP2D6 (P10635 whole entry): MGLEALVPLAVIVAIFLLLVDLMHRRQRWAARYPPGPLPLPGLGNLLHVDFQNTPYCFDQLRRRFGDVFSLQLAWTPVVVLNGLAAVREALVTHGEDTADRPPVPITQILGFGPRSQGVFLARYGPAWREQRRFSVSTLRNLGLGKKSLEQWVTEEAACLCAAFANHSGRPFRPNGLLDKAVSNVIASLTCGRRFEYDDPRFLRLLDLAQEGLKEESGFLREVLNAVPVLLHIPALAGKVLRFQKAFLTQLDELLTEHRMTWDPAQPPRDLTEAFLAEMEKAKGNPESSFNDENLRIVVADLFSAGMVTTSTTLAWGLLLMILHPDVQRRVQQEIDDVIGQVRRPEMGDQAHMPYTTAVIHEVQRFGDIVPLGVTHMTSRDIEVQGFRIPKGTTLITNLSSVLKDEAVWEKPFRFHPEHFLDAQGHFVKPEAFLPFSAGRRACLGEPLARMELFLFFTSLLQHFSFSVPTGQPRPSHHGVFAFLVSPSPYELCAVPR

CYP2C19 = CYP2C19 (Homo sapiens, UniProt P33261); test: CYP inhibition, CYP2C19; type: in vitro ADME
Chain of CYP2C19 (P33261 whole entry): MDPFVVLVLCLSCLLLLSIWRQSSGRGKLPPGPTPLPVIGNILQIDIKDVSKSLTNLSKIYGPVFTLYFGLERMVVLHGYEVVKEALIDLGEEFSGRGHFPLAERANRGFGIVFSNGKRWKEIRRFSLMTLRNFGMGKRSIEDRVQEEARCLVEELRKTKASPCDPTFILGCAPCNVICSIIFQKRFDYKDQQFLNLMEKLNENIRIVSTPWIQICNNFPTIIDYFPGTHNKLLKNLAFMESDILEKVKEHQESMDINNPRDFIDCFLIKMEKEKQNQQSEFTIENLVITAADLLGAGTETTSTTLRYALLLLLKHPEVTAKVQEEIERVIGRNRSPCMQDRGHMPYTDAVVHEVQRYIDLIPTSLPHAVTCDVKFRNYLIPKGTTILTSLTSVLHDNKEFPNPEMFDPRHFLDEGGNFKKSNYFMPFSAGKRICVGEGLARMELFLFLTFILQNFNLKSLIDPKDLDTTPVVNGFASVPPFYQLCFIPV

IEC-6 cells = test: General cytotoxicity, dose response in normal IEC-6 cells; type: cell-based; settings: control for general cytotoxicity

For `COc1cc2ccccc2cc1C(=O)NC(=S)Nc1ccc(-c2nc3ccccc3s2)cc1` [compound 13], the “activity in SW620 cell survival assay” value [1] was “not active”.
With `O=C(NC(=S)Nc1ccc(-c2ncco2)cc1)c1ccc2cccnc2c1` [compound 37] the inhibition at 25 µM [1] was 1.4%.
In the case of `COc1cc2ccccc2cc1C(=O)NC(=O)Nc1ccc(-c2nc3ccccc3o2)cc1` [compound 24], the inhibition at 25 µM [1] is reported as 0%.
In the case of `COc1cc2ccccc2cc1C(=O)NC(=O)Nc1ccc(-c2nnco2)cc1` [compound 26], the inhibition at 25 µM [1] is reported as 23.8%.
For `O=C(NC(=O)c1ccc2ccccc2c1)Nc1ccc(-c2nc3ccccc3[nH]2)cc1` [compound 29], the inhibition at 25 µM [1] was 12.7%, the CLint scaled [2] was 86.3 mL/min/kg and the CLint scaled [3] was 365 mL/min/kg.
In the case of `O=C(NC(=S)Nc1ccc(-c2nc3ccccc3o2)cc1)c1ccc2cccnc2c1` [compound 36], the inhibition at 25 µM [1] is reported as 0%.
With `COc1cc2ccccc2cc1C(=O)NC(=S)Nc1ccc(-c2nc3ccccc3s2)cn1` [compound 14] the “activity in SW620 cell survival assay” value [1] was “not active”.
Work on `COc1cc2ccccc2cc1C(=O)NC(=O)Nc1ccc(-c2cscn2)cc1` [compound 27] yielded an inhibition at 25 µM [1] of 42.6%, a CLint scaled [2] of 92.8 mL/min/kg and a CLint scaled [3] of 43.5 mL/min/kg.
With `COc1cc2ccccc2cc1C(=O)NC(=S)Nc1ccc(-c2nc3ccccc3[nH]2)cc1` [compound 10] the “stability in human liver microsomes” value [2] was “moderate stability”, the CLint scaled [2] was 27.8 mL/min/kg and the “stability in mouse liver microsomes” value [3] was “moderate stability”. For the same molecule, the CLint scaled [3] was 42.7 mL/min/kg.
Work on `COc1cc2ccccc2cc1C(=O)Nc1ccc(-c2nc3ccccc3s2)cc1` [compound 20] yielded an inhibition at 25 µM [1] of 42.3%.
Molecule `COc1cc2ccccc2cc1C(=O)NC(=S)Nc1ccc(-c2cscn2)cc1` [compound 21] has an inhibition at 25 µM [1] of 29%.
Work on `COc1ccccc1NC(=O)Nc1ccc(-c2nc3ccccc3[nH]2)cc1` [compound 40] yielded an inhibition at 25 µM [1] of 23.8%.
With `O=C(NC(=S)Nc1ccc(-c2nc3ccccc3o2)cc1)c1ccc2ccccc2c1` [compound 28] the inhibition at 25 µM [1] was 76.4%, the “activity in SW620 cell survival assay” value [1] was “active” and the “% cell survival” value (SW620 cells) was under 50%. For the same molecule, the “stability in human liver microsomes” value [2] was “moderate stability”, the CLint scaled [2] was 32.4 mL/min/kg and the “stability in mouse liver microsomes” value [3] was “moderate stability”. For the same molecule, the CLint scaled [3] was 53.4 mL/min/kg and the “activity in in vivo model of colorectal cancer” value (colorectal cancer) was “active; also recorded: antitumor and chemosensitizer activities”.
For `COc1cc2ccccc2cc1C(=O)NC(=S)Nc1ccc(-c2nnco2)cc1` [compound 18], the “stability in human liver microsomes” value [2] was “regained the stability”, the CLint scaled [2] was under 20 mL/min/kg and the “stability in mouse liver microsomes” value [3] was “moderate stability”. It also gave a CLint scaled [3] of 38.2 mL/min/kg, an inhibition at 10 µM (CYP3A4) of under 50% and an inhibition at 10 µM (CYP2D6) of under 50%. The inhibition at 10 µM (CYP2C19) was under 50%.
Molecule `COc1cc2c(OC)cccc2cc1C(=O)NC(=S)Nc1ccc(-c2nc3ccccc3[nH]2)cc1` [compound 33] has an inhibition at 25 µM [1] of 37.6%.
Molecule `O=C(NC(=S)Nc1ccc(-c2nc3ccccc3[nH]2)cc1)c1ccc2cccnc2c1` [compound 35] has an inhibition at 25 µM [1] of 0%.
For `CC(C)Oc1cc2ccccc2cc1C(=O)NC(=S)Nc1ccc(-c2nc3ccccc3o2)cc1` [compound 32], the inhibition at 25 µM [1] was 17.2%.
`COc1cc2c(OC)cccc2cc1C(=O)NC(=S)Nc1ccc(-c2nc3ccccc3s2)cc1` [compound 34] gave an inhibition at 25 µM [1] of 15.8%.
Molecule `COc1cc2ccccc2cc1C(=O)NC(=O)Nc1ccc(-c2nc3ccccc3s2)cc1` [compound 25] has an inhibition at 25 µM [1] of 0%.
With `O=C1c2ccccc2CCN1C(=S)Nc1ccc(-c2ncco2)cc1` [compound 39] the inhibition at 25 µM [1] was 0.9%.
For `COc1cc2ccccc2cc1C(=O)NC(=S)Nc1ccc(-c2nccs2)cc1` [compound 16], the “stability in human liver microsomes” value [2] was “instability”, the CLint scaled [2] was 202 mL/min/kg and the “stability in mouse liver microsomes” value [3] was “moderately stable”. For the same molecule, the CLint scaled [3] was 37.7 mL/min/kg.
With `CCOc1cc2ccccc2cc1C(=O)NC(=S)Nc1ccc(-c2nc3ccccc3s2)cc1` [compound 31] the inhibition at 25 µM [1] was 13%.
With `O=C1c2ccccc2CCN1C(=S)Nc1ccc(-c2nc3ccccc3o2)cc1` [compound 38] the CLint scaled [2] was under 20 mL/min/kg and the CLint scaled [3] was 139 mL/min/kg.
For `COc1cc2ccccc2cc1C(=O)NC(=S)Nc1ccc(-c2nc3ccccc3o2)cc1` [compound 11], the “activity in SW620 cell survival assay” value [1] was “not active”, the “stability in human liver microsomes” value [2] was “stable” and the CLint scaled [2] was under 20 mL/min/kg. For the same molecule, the “stability in mouse liver microsomes” value [3] was “stable” and the CLint scaled [3] was under 20 mL/min/kg.
With `COc1cc2ccccc2cc1C(=O)NC(=S)Nc1ccc(-c2nc3ccccc3o2)cn1` [compound 12] the “activity in SW620 cell survival assay” value [1] was “not active”.
In the case of `COc1cc2ccccc2cc1C(=O)NC(=S)Nc1ccc(-c2ncc[nH]2)cc1` [compound 15], the “concentration at which cytotoxicity was shown” value (IEC-6 cells) is reported as 12.5 µM, the “stability in human liver microsomes” value [2] is reported as “instability” and the CLint scaled [2] is reported as 125 mL/min/kg. For the same molecule, the “stability in mouse liver microsomes” value [3] was “moderately stable”, the CLint scaled [3] was 57.8 mL/min/kg and the inhibition at 10 µM (CYP3A4) was under 50%. For the same molecule, the inhibition at 10 µM (CYP2D6) was under 50% and the inhibition at 10 µM (CYP2C19) was under 50%.
For `COc1cc2ccccc2cc1C(=O)NC(=S)Nc1ccc(-c2ncon2)cc1` [compound 19], the inhibition at 25 µM [1] was 18.4%, the “activity in SW620 cell survival assay” value [1] was “inactive” and the “stability in human liver microsomes” value [2] was “regained the stability”. For the same molecule, the CLint scaled [2] was under 20 mL/min/kg, the “stability in mouse liver microsomes” value [3] was “moderate stability” and the CLint scaled [3] was 46.2 mL/min/kg.
For `CCOc1cc2ccccc2cc1C(=O)NC(=S)Nc1ccc(-c2nc3ccccc3o2)cc1` [compound 30], the inhibition at 25 µM [1] was 0%.
With `COc1cc2ccccc2cc1C(=O)NC(=O)Nc1ccc(-c2nc3ccccc3[nH]2)cc1` [compound 23] the inhibition at 25 µM [1] was 90.8%, the CLint scaled [2] was 67.8 mL/min/kg and the CLint scaled [3] was 236 mL/min/kg.
Work on `COc1cc2ccccc2cc1C(=O)Nc1ncc(C(F)(F)F)s1` [compound 22] yielded an inhibition at 25 µM [1] of 17.6%.
